Data taken from ChEMBL document CHEMBL4376862, “Synthesis and evaluation of novel chlorophyll a derivatives as potent photosensitizers for photodynamic therapy” (Eur J Med Chem, 2020).
Active and inactive are the calls of the source. The calls are words filed in the database; no cut-off is given here.

How the values were obtained:
[1] = Therapeutic index, ratio of TC50 for human A549 cells under dark to IC50 for human A549 cells irradiated with 1 J/cm2 of 650 nanometer laser light; type: toxicity, cell-based; details: read-out: TI
Outline: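 A549 cells (F-12K, 10% FBS, 37 °C, 5% CO2) seeded 24 h, then exposed to 0–10 photosensitizer for 24 h. Dark arm: MTT 48 h later. Light arm: 650 nm laser, 1 J/cm2 (25 mW/cm2, 40 s), then MTT. A570 viability relative to control, triplicate. Ratio = dark TC50 / irradiated IC50.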

[2] = Octanol/water partition coefficient, logP of compound by shake flask method; type: physicochemical
Outline: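 Shake-flask method: equilibrium concentrations in octanol and water measured by UV-vis absorbance; log P taken as log of octanol/water concentration ratio (mg/L).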

[3] = Absorption property of compound in DMSO assessed as strong absorption wavelength at 1 x 10^-3 M by UV-spectra analysis; type: physicochemical; details: 1000 µM
Outline: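 Stocks 1 mM in DMSO; spectra run over […] range (units as printed), 300–800 nm in 1 nm steps, room temperature, quartz cuvettes, UV-vis spectrophotometer.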

[4] = Emission property of a compound in DMSO assessed as red shift at 5 uM on excitation with light at 410 to 415 nm by 3D fluorescence spectra analysis; type: physicochemical
Outline: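 Stock 1 mM in DMSO, measured at […] (so in the source); excitation scanned 350–640 nm, emission 600–750 nm, 1 nm steps, room temperature, quartz cuvettes; 3D fluorescence matrix spectra recorded.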

[5] = Induction of ROS generation in DMF solution assessed as slope of the photodegradation rate of DPBF at 2 uM followed by irradiation measured every 10 secs by spectrophotometric analysis; type: functional
[6] = Drug uptake in human A549 cells incubated upto 24 hrs by fluorescence spectrophotometer analysis; type: ADME, cell-based; details: a549, 24 h
Outline: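 A549 cells (F-12K, 10% FBS, 37 °C, 5% CO2) grown in 24 wells and exposed to photosensitizer for 0.5, 1, 2, 4, 8, 12 or 24 h; cells harvested by digestion, fluorescence read on a spectrophotometer.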

[7] = Dark toxicity in human A549 cells assessed as reduction in cell viability incubated under dark for 24 hrs measured after 48 hrs by MTT assay; type: cell-based; details: read-out: TC50
Outline: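 A549 cells seeded at 5×10^4 cells/100 µL per well for 24 h, treated in the dark with […] (so in the source) for 24 h; MTT added 4 h, absorbance 570 nm, 48 h later; viability as OD treated/OD control; triplicate, mean ± SD.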

A549 [8] = experiment: Phototoxicity against human A549 cells assessed as reduction in cell proliferation irradiated with 1 J/cm2 of 650 nanometer laser light preincubated for 24 hrs measured after 48 hrs by MTT assay; type: functional, cell-based; details: A549, light or radiation study
Outline: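 A549 cells seeded 5×10^4 cells/100 µL per well, given […] for 24 h, then 650 nm semiconductor laser at 1 J/cm2 (25 mW/cm2, 40 s); MTT 4 h, absorbance 570 nm; viability vs control; triplicate, mean ± SD.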

A549 [9] = experiment: Photodynamic antitumor activity against human A549 cells xenografted in BALB/c nude mouse assessed as decrease in tumor weight at 0.3 mg/kg, iv followed by laser light irradiation at 120 J/cm2 measured after 14 days; type: functional
Outline: (§1)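 Male BALB/c nude mice (5–6 weeks, 14–16 g) given 2×10^6 A549 cells s.c. in 0.2 mL PBS; at 6–7 mm tumors randomized into ten groups; drug via tail vein, 650 nm diode laser 120 J/cm2 at 180 mW/cm2 24 h later; caliper volume a×b²/2, followed 14 days.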

[10] = Induction of ROS generation in DMF solution assessed as ROS quantum yield at 2 uM followed by irradiation measured every 10 secs by spectrophotometric analysis; type: functional
Mus musculus [11] = experiment: Phototoxicity in ICR mouse assessed as change in auricles 0.45 mg/kg, iv in presence of 10 mW/cm2 light irradiation for 10 mins upto 7 days measured after 1day of light irradiation by H and E staining based microscopic analysis; type: organism-based; details: in vivo
Mus musculus [12] = experiment: Phototoxicity in ICR mouse assessed as ear weight at 0.45 mg/kg, iv followed by 10 mW/cm2 light irradiation for 10 mins at 7 days after drug challenge measured after 1 day of light irradiation (13.2 +/- 1.6 mg); type: organism-based; details: in vivo
Mus musculus [13] = experiment: Phototoxicity in ICR mouse assessed as ear weight at 0.45 mg/kg, iv followed by 10 mW/cm2 light irradiation for 10 mins at 5 days after drug challenge measured after 1 day of light irradiation (reference value: 12.9 +/- 1.4 mg); type: organism-based; details: in vivo
Mus musculus [14] = experiment: Phototoxicity in ICR mouse assessed as ear weight at 0.45 mg/kg, iv followed by 10 mW/cm2 light irradiation for 10 mins at 3 days after drug challenge measured after 1 day of light irradiation (reference value: 12.8 +/- 1.5 mg); type: organism-based; details: in vivo
Mus musculus [15] = experiment: Phototoxicity in ICR mouse assessed as ear weight at 0.45 mg/kg, iv followed by 10 mW/cm2 light irradiation for 10 mins at 1 day after drug challenge measured after 1 day of light irradiation (reference value: 12.6 +/- 1.2 mg); type: organism-based; details: in vivo
Mus musculus [16] = experiment: Phototoxicity in ICR mouse assessed as change in exposed neck skin 0.45 mg/kg, iv in presence of 10 mW/cm2 light irradiation for 10 mins upto 7 days measured after 1day of light irradiation by H and E staining based microscopic analysis; type: organism-based; details: in vivo
Cavia porcellus [17] = experiment: Phototoxicity in guinea pig assessed as change in left ear weight 4.5 mg/kg, iv followed by 10 mW/cm2 light irradiation for 10 mins measured after 1 day of light irradiation (reference value: 39.2 +/- 1.8 mg); type: organism-based; details: in vivo
Cavia porcellus [18] = experiment: Phototoxicity in guinea pig assessed as change in right ear weight 4.5 mg/kg, iv followed by 10 mW/cm2 light irradiation for 10 mins measured after 1 day of light irradiation (reference value: 40.4 +/- 2.4 mg); type: organism-based; details: in vivo
Cavia porcellus [19] = experiment: Phototoxicity in guinea pig assessed as change in back skin weight 4.5 mg/kg, iv followed by 10 mW/cm2 light irradiation for 10 mins measured after 1day of light irradiation (reference value: 72.4 +/- 3.1 mg); type: organism-based; details: in vivo, 24 h
A549 [20] = experiment: Photodynamic antitumor activity against human A549 cells xenografted in BALB/c nude mouse assessed as increase in tumor tissue damage at 0.3 mg/kg, iv incubated for 24 hrs followed by laser light irradiation at 120 J/cm2 measured up to 14 days; type: functional, organism-based; outline: as §1
A549 [21] = experiment: Photodynamic antitumor activity against human A549 cells xenografted in BALB/c nude mouse assessed as reduction in tumor volume at 0.3 mg/kg, iv incubated for 24 hrs followed by laser light irradiation at 120 J/cm2 measured up to 14 days; type: functional, organism-based; outline: as §1
A549 [22] = experiment: Photodynamic antitumor activity against human A549 cells xenografted in BALB/c nude mouse assessed as survival time at 0.3 mg/kg, iv incubated for 24 hrs followed by laser light irradiation at 120 J/cm2 measured up to 70 days; type: functional, organism-based
Outline: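 Nude mice bearing A549 xenografts, 0.3 mg/kg drug i.v. then 650 nm laser 120 J/cm2 at 180 mW/cm2 after 24 h; survival shown as Kaplan-Meier with log-rank test, n = 5.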

Mus musculus [23] = experiment: Phototoxicity in ICR mouse assessed as change in skin of the backs 0.45 mg/kg, iv in presence of 10 mW/cm2 light irradiation for 10 mins upto 7 days measured after 1 day of light irradiation by H and E staining based microscopic analysis; type: organism-based; details: in vivo
Cavia porcellus [24] = experiment: Phototoxicity in guinea pig assessed as change in auricles of left ear at 4.5 mg/kg, iv in presence of 10 mW/cm2 light irradiation for 10 mins measured after 1day of light irradiation by H and E staining based microscopic analysis; type: organism-based; details: in vivo
Cavia porcellus [25] = experiment: Phototoxicity in guinea pig assessed as change in back skin at 4.5 mg/kg, iv in presence of 10 mW/cm2 light irradiation for 10 mins measured after 1day of light irradiation by H and E staining based microscopic analysis; type: organism-based; details: in vivo
[26] = Absorption property of compound in DMSO assessed as Q band absorption at 1 x 10^-3 mM by UV-spectra analysis; details: 1 µM

Compound	logP [2]	Activity [3]	Activity [4] [nm]	Drug uptake [6]	selectivity ratio [1]	K [5] [s⁻¹]	CC50 at 24 h [7] [µM]	IC50 (A549 [8]) [µM]	Activity (A549 [9]) [g]	Ratio [10]	other results
CCOC(C)c1c(C)c2cc3nc(c4c5[nH]c(cc6nc(cc1[nH]2)C(C)=C6CC)c(C)c5C(=O)C4)[C@@H](CCC(=O)NCC(=O)CCC(=O)O)[C@@H]3C (some centres not stated)	2.16	660 to 670 nm	661 to 669	Active	4.74	0.0161	3.27	0.69	0.0527	0.805	
CCC1=C(C)c2cc3[nH]c(cc4nc(c5c6[nH]c(cc1n2)c(C)c6C(=O)C5)[C@@H](CCC(=O)NCC(=O)CCC(=O)O)[C@@H]4C)c(C)c3C(C)OCCOC (some centres not stated)	1.82	660 to 670 nm	661 to 669	Active	7.43	0.0162	5.65	0.76	0.2431	0.81	
CCCOC(C)c1c(C)c2cc3nc(c4c5[nH]c(cc6nc(cc1[nH]2)C(C)=C6CC)c(C)c5C(=O)C4)[C@@H](CCC(=O)NCC(=O)CCC(=O)O)[C@@H]3C (some centres not stated)	2.34	660 to 670 nm	661 to 669	Active	5.32	0.018	2.66	0.5	0.0495	0.9	
C=Cc1c(C)c2cc3nc(c4c5[nH]c(cc6nc(cc1[nH]2)C(C)=C6CC)c(C)c5C(=O)C4)[C@@H](CCC(=O)NCC(=O)CCC(=O)O)[C@@H]3C	2.28	660 to 670 nm	661 to 669	Active	1.59	0.0251	3.19	2.01	0.2826	1.25	Activity [26]: 669 nm
CCCCCOC(C)c1c(C)c2cc3nc(c4c5[nH]c(cc6nc(cc1[nH]2)C(C)=C6CC)c(C)c5C(=O)C4)[C@@H](CCC(=O)NCC(=O)CCC(=O)O)[C@@H]3C (some centres not stated)	2.61	660 to 670 nm	661 to 669	Active	10.4	0.0353	1.04	0.1	0	1.76	
CCC1=C(C)c2cc3[nH]c(cc4nc(c5c6[nH]c(cc1n2)c(C)c6C(=O)C5)[C@@H](CCC(=O)NCC(=O)CCC(=O)O)[C@@H]4C)c(C)c3C(C)OC (some centres not stated)	1.91	660 to 670 nm	661 to 669	Active	4.54	0.0195	2.68	0.59	0.1265	0.975	

Continued, in another order:

logP [2]	Activity [3]	Activity [4] [nm]	Drug uptake [6]	Compound	selectivity ratio [1]	K [5] [s⁻¹]	CC50 at 24 h [7] [µM]	IC50 (A549 [8]) [µM]	Activity (A549 [9]) [g]	Ratio [10]	other results
2.22	660 to 670 nm	661 to 669	Active	CCCOCCOC(C)c1c(C)c2cc3nc(c4c5[nH]c(cc6nc(cc1[nH]2)C(C)=C6CC)c(C)c5C(=O)C4)[C@@H](CCC(=O)NCC(=O)CCC(=O)O)[C@@H]3C (some centres not stated)	3.42	0.0329	4	1.17	0.1154	1.65	
3.77	Active	661 to 669		C=Cc1c(C)c2cc3nc(c4c5[nH]c(cc6nc(cc1[nH]2)C(C)=C6CC)c(C)c5C(=O)C4)[C@@H](CCC(=O)O)[C@@H]3C [PYROPHEOPHORBIDE A]		0.0081				0.405	Activity (Mus musculus [11]): Non-Toxic; Activity (Mus musculus [12]): 13.3 mg; Activity (Mus musculus [13]): 13.2 mg; Activity (Mus musculus [14]): 12.7 mg; Activity (Mus musculus [15]): 13.1 mg; Activity (Mus musculus [16]): Non-Toxic; Activity (Cavia porcellus [17]): 57.2 mg; Activity (Cavia porcellus [18]): 59.2 mg; Activity (Cavia porcellus [19]): 100.3 mg
		661 to 669		CCCCCCOC(C)c1c(C)c2cc3nc(c4c5[nH]c(cc6nc(cc1[nH]2)C(C)=C6CC)c(C)c5C(=O)C4)[C@@H](CCC(=O)O)[C@@H]3C (some centres not stated) [HPPH]	5.91	0.0357	1.95	0.33	0.0212	1.78	Activity (Mus musculus [11]): Non-Toxic; Activity (Mus musculus [12]): 13.2 mg; Activity (Mus musculus [13]): 13.1 mg; Activity (Mus musculus [14]): 13.3 mg; Activity (Mus musculus [15]): 12.8 mg; Activity (A549 [20]): Active; Activity (A549 [21]): Active; Activity (A549 [22]): Active; Activity (Mus musculus [16]): Non-Toxic; Activity (Mus musculus [23]): Non-Toxic; Activity (Cavia porcellus [17]): 42.6 mg; Activity (Cavia porcellus [18]): 42.2 mg; Activity (Cavia porcellus [19]): 74.1 mg; Activity (Cavia porcellus [24]): Non-Toxic; Activity (Cavia porcellus [25]): Non-Toxic
2.67	660 to 670 nm	661 to 669	Active	CCCCCCOC(C)c1c(C)c2cc3nc(c4c5[nH]c(cc6nc(cc1[nH]2)C(C)=C6CC)c(C)c5C(=O)C4)[C@@H](CCC(=O)NCC(=O)CCC(=O)O)[C@@H]3C (some centres not stated)	12.6	0.0363	1.01	0.08	0	1.81	
